Experimental data: ChEMBL document CHEMBL1129264, “Mercaptoacyl dipeptides as orally active dual inhibitors of angiotensin-converting enzyme and neutral endopeptidase” (1996)

Legend:
Type in all cases: organism-based
[1] = biological target: T1, Angiotensin-converting enzyme (Rattus norvegicus) (UniProt P47820); experiment: Compound was tested for plasma inhibition of Angiotensin I converting enzyme activity in the conscious rat. Expressed as Inhibition of AI pressor response at 1 hr at a dose of 10 mg/kg po; parameters: dose 10 mg/kg
T1 sequence (whole entry): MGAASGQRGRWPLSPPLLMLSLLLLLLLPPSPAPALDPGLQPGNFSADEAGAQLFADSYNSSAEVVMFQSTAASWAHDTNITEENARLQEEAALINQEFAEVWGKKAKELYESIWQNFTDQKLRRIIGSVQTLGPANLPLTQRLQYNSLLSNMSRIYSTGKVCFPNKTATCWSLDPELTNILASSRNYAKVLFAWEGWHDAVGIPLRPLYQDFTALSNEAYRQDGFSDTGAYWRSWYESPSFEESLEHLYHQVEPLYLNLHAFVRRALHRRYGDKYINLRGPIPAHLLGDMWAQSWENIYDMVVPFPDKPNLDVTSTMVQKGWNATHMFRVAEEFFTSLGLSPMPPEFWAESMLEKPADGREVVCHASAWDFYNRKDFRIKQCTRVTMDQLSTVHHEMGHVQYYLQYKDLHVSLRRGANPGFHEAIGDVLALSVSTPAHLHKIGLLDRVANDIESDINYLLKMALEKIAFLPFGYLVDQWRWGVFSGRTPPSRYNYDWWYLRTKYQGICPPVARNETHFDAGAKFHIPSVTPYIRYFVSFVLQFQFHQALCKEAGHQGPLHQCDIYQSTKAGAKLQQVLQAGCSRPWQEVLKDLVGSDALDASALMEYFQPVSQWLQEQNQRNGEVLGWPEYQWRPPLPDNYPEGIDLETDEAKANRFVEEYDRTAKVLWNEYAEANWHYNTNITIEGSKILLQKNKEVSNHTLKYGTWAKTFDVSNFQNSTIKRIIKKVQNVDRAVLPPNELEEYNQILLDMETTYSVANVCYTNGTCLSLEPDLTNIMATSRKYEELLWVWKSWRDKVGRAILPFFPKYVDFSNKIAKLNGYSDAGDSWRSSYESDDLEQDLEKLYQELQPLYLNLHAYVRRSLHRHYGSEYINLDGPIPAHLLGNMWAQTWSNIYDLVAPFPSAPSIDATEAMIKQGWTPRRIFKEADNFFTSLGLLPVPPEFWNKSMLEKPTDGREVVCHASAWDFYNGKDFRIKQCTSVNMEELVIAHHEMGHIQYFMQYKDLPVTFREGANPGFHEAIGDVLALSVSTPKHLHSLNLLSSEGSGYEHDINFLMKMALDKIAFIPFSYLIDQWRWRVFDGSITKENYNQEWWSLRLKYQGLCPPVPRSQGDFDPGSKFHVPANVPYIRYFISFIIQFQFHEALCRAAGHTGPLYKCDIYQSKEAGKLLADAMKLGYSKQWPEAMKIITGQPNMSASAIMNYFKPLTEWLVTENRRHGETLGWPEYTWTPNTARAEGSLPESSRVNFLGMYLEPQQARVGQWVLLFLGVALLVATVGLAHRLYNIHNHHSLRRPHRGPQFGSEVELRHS
Summary of the method: (§1)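 Male conscious normotensive Sprague-Dawley rats (275-390 g), given femoral arterial and venous catheters under methohexital sodium (75 mg/kg ip) anesthesia. Next day, pressor responses to three angiotensin-I challenges (300 ng/kg iv) recorded by direct arterial pressure. Compound then dosed orally, and AI challenge repeated at set times. Each post-dose response compared with the mean of the three baseline responses, giving % inhibition.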

[2] = biological target: T1, Angiotensin-converting enzyme (Rattus norvegicus); experiment: Compound was tested for plasma inhibition of Angiotensin I converting enzyme activity in the conscious rat. Expressed as Inhibition of AI pressor response at 6 hr at a dose of 10 mg/kg po; parameters: dose 10 mg/kg
Summary of the method: (§2)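 Male conscious normotensive Sprague-Dawley rats (275-390 g), prepared under methohexital sodium (75 mg/kg ip) with femoral arterial and venous catheters. The next day, pressor responses to three angiotensin-I challenges (300 ng/kg iv) were recorded. Compound was then given orally and angiotensin-I challenges were repeated at set times. Percent inhibition is relative to the mean of the three baseline responses.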

[3] = biological target: T1, Angiotensin-converting enzyme (Rattus norvegicus); experiment: Compound was tested for plasma inhibition of Angiotensin I converting enzyme activity in the conscious rat. Expressed as Inhibition of AI pressor response at 4 hr at a dose of 10 mg/kg po; parameters: dose 10 mg/kg; summary of the method: as §1
[4] = biological target: T1, Angiotensin-converting enzyme (Rattus norvegicus); experiment: Compound was tested for plasma inhibition of Angiotensin I converting enzyme activity in the conscious rat. Expressed as Inhibition of AI pressor response at 2 hr at a dose of 10 mg/kg po; parameters: dose 10 mg/kg; summary of the method: as §1
[5] = biological target: T1, Angiotensin-converting enzyme (Rattus norvegicus); experiment: Compound was tested for plasma inhibition of Angiotensin I converting enzyme activity in the conscious rat. Expressed as Inhibition of AI pressor response at 1 hr at a dose of 13.1 mg/kg po; parameters: dose 13.1 mg/kg; summary of the method: as §1
[6] = biological target: T1, Angiotensin-converting enzyme (Rattus norvegicus); experiment: Compound was tested for plasma inhibition of Angiotensin I converting enzyme activity in the conscious rat. Expressed as Inhibition of AI pressor response at 2 hr at a dose of 13.1 mg/kg po; parameters: dose 13.1 mg/kg; summary of the method: as §1
[7] = biological target: T1, Angiotensin-converting enzyme (Rattus norvegicus); experiment: Compound was tested for plasma inhibition of Angiotensin I converting enzyme activity in the conscious rat. Expressed as Inhibition of AI pressor response at 6 hr at a dose of 13.1 mg/kg po; parameters: dose 13.1 mg/kg; summary of the method: as §2
[8] = biological target: T1, Angiotensin-converting enzyme (Rattus norvegicus); experiment: Compound was tested for plasma inhibition of Angiotensin I converting enzyme activity in the conscious rat. Expressed as Inhibition of AI pressor response at 4 hr at a dose of 13.1 mg/kg po; parameters: dose 13.1 mg/kg; summary of the method: as §2
[9] = biological target: T1, Angiotensin-converting enzyme (Rattus norvegicus); experiment: Compound was tested for plasma inhibition of Angiotensin I converting enzyme activity in the conscious rat. Expressed as Inhibition of AI pressor response at 2 hr at a dose of 12.8 mg/kg po; parameters: dose 12.8 mg/kg; summary of the method: as §1
[10] = biological target: T1, Angiotensin-converting enzyme (Rattus norvegicus); experiment: Compound was tested for plasma inhibition of Angiotensin I converting enzyme activity in the conscious rat. Expressed as Inhibition of AI pressor response at 6 hr at a dose of 12.8 mg/kg po; parameters: dose 12.8 mg/kg; summary of the method: as §2
[11] = biological target: T1, Angiotensin-converting enzyme (Rattus norvegicus); experiment: Compound was tested for plasma inhibition of Angiotensin I converting enzyme activity in the conscious rat. Expressed as Inhibition of AI pressor response at 1 hr at a dose of 12.8 mg/kg po; parameters: dose 12.8 mg/kg; summary of the method: as §1
[12] = biological target: T1, Angiotensin-converting enzyme (Rattus norvegicus); experiment: Compound was tested for plasma inhibition of Angiotensin I converting enzyme activity in the conscious rat. Expressed as Inhibition of AI pressor response at 4 hr at a dose of 12.8 mg/kg po; parameters: dose 12.8 mg/kg; summary of the method: as §1
[13] = biological target: T1, Angiotensin-converting enzyme (Rattus norvegicus); experiment: Compound was tested for plasma inhibition of Angiotensin I converting enzyme activity in the conscious rat. Expressed as Inhibition of AI pressor response at 2 hr at a dose of 11.7 mg/kg po; parameters: dose 11.7 mg/kg; summary of the method: as §1
[14] = biological target: T1, Angiotensin-converting enzyme (Rattus norvegicus); experiment: Compound was tested for plasma inhibition of Angiotensin I converting enzyme activity in the conscious rat. Expressed as Inhibition of AI pressor response at 6 hr at a dose of 11.7 mg/kg po; parameters: dose 11.7 mg/kg; summary of the method: as §2
[15] = biological target: T1, Angiotensin-converting enzyme (Rattus norvegicus); experiment: Compound was tested for plasma inhibition of Angiotensin I converting enzyme activity in the conscious rat. Expressed as Inhibition of AI pressor response at 4 hr at a dose of 11.7 mg/kg po; parameters: dose 11.7 mg/kg; summary of the method: as §1
[16] = biological target: T1, Angiotensin-converting enzyme (Rattus norvegicus); experiment: Compound was tested for plasma inhibition of Angiotensin I converting enzyme activity in the conscious rat. Expressed as Inhibition of AI pressor response at 1 hr at a dose of 11.7 mg/kg po; parameters: dose 11.7 mg/kg; summary of the method: as §1
[17] = biological target: T1, Angiotensin-converting enzyme (Rattus norvegicus); experiment: Compound was tested for plasma inhibition of Angiotensin I converting enzyme activity in the conscious rat. Expressed as Inhibition of AI pressor response at 2 hr at a dose of 12.4 mg/kg po; parameters: dose 12.4 mg/kg; summary of the method: as §1
[18] = biological target: T1, Angiotensin-converting enzyme (Rattus norvegicus); experiment: Compound was tested for plasma inhibition of Angiotensin I converting enzyme activity in the conscious rat. Expressed as Inhibition of AI pressor response at 1 hr at a dose of 12.4 mg/kg po; parameters: dose 12.4 mg/kg; summary of the method: as §1
[19] = biological target: T1, Angiotensin-converting enzyme (Rattus norvegicus); experiment: Compound was tested for plasma inhibition of Angiotensin I converting enzyme activity in the conscious rat. Expressed as Inhibition of AI pressor response at 4 hr at a dose of 12.4 mg/kg po; parameters: dose 12.4 mg/kg; summary of the method: as §1
[20] = biological target: T1, Angiotensin-converting enzyme (Rattus norvegicus); experiment: Compound was tested for plasma inhibition of Angiotensin I converting enzyme activity in the conscious rat. Expressed as Inhibition of AI pressor response at 6 hr at a dose of 12.4 mg/kg po; parameters: dose 12.4 mg/kg; summary of the method: as §2

Structure (SMILES): CCOC(=O)[C@H](Cc1ccc(O)cc1)NC(=O)C1(NC(=O)[C@H](SC(C)=O)C(C)C)CCCC1
- inhibition [1]: 86%
- inhibition [2]: 47%
- inhibition [3]: 83%
- inhibition [4]: 81%

Structure (SMILES): CCCCOC(=O)[C@H](Cc1ccc(O)cc1)NC(=O)C1(NC(=O)[C@H](SC(=O)COC)C(C)C)CCCC1
- inhibition [5]: 76%
- inhibition [6]: 75%
- inhibition [7]: 54%
- inhibition [8]: 58%

Structure (SMILES): COC(=O)[C@H](Cc1ccc(O)cc1)NC(=O)C1(NC(=O)[C@H](SC(C)=O)C(C)C)CCCC1
- inhibition [1]: 76%
- inhibition [2]: 14%
- inhibition [3]: 25%
- inhibition [4]: 72%

Structure (SMILES): CCOC(=O)[C@H](Cc1ccc(O)cc1)NC(=O)C1(NC(=O)[C@H](SC(=O)C(C)(C)C)C(C)C)CCCC1
- inhibition [9]: 17%
- inhibition [10]: 19%
- inhibition [11]: 8%
- inhibition [12]: 14%

Structure (SMILES): CCCCOC(=O)[C@H](Cc1ccc(O)cc1)NC(=O)C1(NC(=O)[C@H](SC(=O)C(C)C)C(C)C)CCCC1
- inhibition [5]: 27%
- inhibition [6]: 16%
- inhibition [8]: 25%

Structure (SMILES): CCOC(=O)[C@H](Cc1ccc(OC)cc1)NC(=O)C1(NC(=O)[C@H](SC(=O)COC)C(C)C)CCCC1
- inhibition [13]: 91%
- inhibition [14]: 52%
- inhibition [15]: 76%
- inhibition [16]: 81%

Structure (SMILES): CCOC(=O)[C@H](Cc1ccc(OC(=O)CC)cc1)NC(=O)C1(NC(=O)[C@H](SC(C)=O)C(C)C)CCCC1
- inhibition [5]: 50%
- inhibition [6]: 35%
- inhibition [7]: 4%
- inhibition [8]: 23%

Structure (SMILES): CC(=O)S[C@@H](C(=O)NC1(C(=O)N[C@@H](Cc2ccc(O)cc2)C(=O)OCC(C)C)CCCC1)C(C)C
- inhibition [17]: 77%
- inhibition [18]: 76%
- inhibition [19]: 69%
- inhibition [20]: 20%
